Results: paper PMC13170702 (Nuclear medicine and biology, 2025)
Where two headings read alike, the source gives them in different places.

Experiments:
healthy volunteers = experiment: first-in-human adverse event monitoring in healthy volunteers; assay type: in vivo
Outline: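 Participants were aged 56–75 (four male, four female). Tracer was given as an i.v. bolus (1–2 min) via a cephalic-vein catheter, supine, before 94 min of PET-MR over three sessions ending at 214 min. Adverse events were watched for continuously during scans, breaks and afterwards. Vital signs and ECG were taken ~60 min post-imaging, then physician/nurse review before discharge and off-site follow-up at 24–48 h. Later events were self-reported.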

[1] = whole-body PET-MR biodistribution and TIAC determination; assay type: in vivo, human
Outline: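 Tracer 70.3–355 MBq was given as an i.v. bolus; whole-body PET-MR used 6 bed positions. WB1–WB5 ran 0–34 min (1 min/bed), WB6–7 35–60 min (2 min/bed), WB8 80–104 min and WB9 180–214 min (4 min/bed). Voiding and water were allowed in breaks. SUV was read from AMIDE VOIs at early times (<1 h). Decay-corrected %IA per organ VOI over time was fitted by the exponential model (OLINDA/EXM 1.1) for TIACs.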

[2] = i.v., low molar activity tracer, PET-CT; cited from earlier work
[3] = i.v., low molar activity tracer, PET-CT; cited from earlier work; remark: listed apart in the source

- SUV, brain and spinal tissues ([1]; 27–34 min after injection): > 1
- SUV, major organs, CNS and peripheral tissues ([1]; 27–34 min after injection): > 1
- TIAC, Brain ([1]; F1 (189 MBq)): 0.084 MBq-h/MBq
- TIAC, Gallbladder wall ([1]; F1 (189 MBq)): 0.0031 MBq-h/MBq
- TIAC, Heart contents ([1]; F1 (189 MBq)): 0.00463 MBq-h/MBq
- TIAC, Heart wall ([1]; F1 (189 MBq)): 0.0155 MBq-h/MBq
- TIAC, Kidneys ([1]; F1 (189 MBq)): 0.25 MBq-h/MBq
- TIAC, Liver ([1]; F1 (189 MBq)): 0.209 MBq-h/MBq
- TIAC, Lungs ([1]; F1 (189 MBq)): 0.274 MBq-h/MBq
- TIAC, Pancreas ([1]; F1 (189 MBq)): 0.00899 MBq-h/MBq
- TIAC, Remainder ([1]; F1 (189 MBq)): 1.28 MBq-h/MBq
- TIAC, Small intestine ([1]; F1 (189 MBq)): 0.0843 MBq-h/MBq
- TIAC, Spleen ([1]; F1 (189 MBq)): 0.0284 MBq-h/MBq
- TIAC, Thymus ([1]; F1 (189 MBq)): 0.00372 MBq-h/MBq
- TIAC, Thyroid ([1]; F1 (189 MBq)): 0.00052 MBq-h/MBq
- TIAC, Urinary bladder contents ([1]; F1 (189 MBq)): 0.138 MBq-h/MBq
- TIAC, Uterus/Uterine wall ([1]; F1 (189 MBq)): 0.00432 MBq-h/MBq
- TIAC, Brain ([1]; F2, no voiding (355 MBq)): 0.075 MBq-h/MBq
- TIAC, Gallbladder wall ([1]; F2, no voiding (355 MBq)): 0.00204 MBq-h/MBq
- TIAC, Heart contents ([1]; F2, no voiding (355 MBq)): 0.00054 MBq-h/MBq
- TIAC, Heart wall ([1]; F2, no voiding (355 MBq)): 0.0118 MBq-h/MBq
- TIAC, Kidneys ([1]; F2, no voiding (355 MBq)): 0.391 MBq-h/MBq
- TIAC, Liver ([1]; F2, no voiding (355 MBq)): 0.202 MBq-h/MBq
- TIAC, Lungs ([1]; F2, no voiding (355 MBq)): 0.31 MBq-h/MBq
- TIAC, Pancreas ([1]; F2, no voiding (355 MBq)): 0.00377 MBq-h/MBq
- TIAC, Small intestine ([1]; F2, no voiding (355 MBq)): 0.0474 MBq-h/MBq
- TIAC, Spleen ([1]; F2, no voiding (355 MBq)): 0.00188 MBq-h/MBq
- TIAC, Thymus ([1]; F2, no voiding (355 MBq)): 0.00178 MBq-h/MBq
- TIAC, Thyroid ([1]; F2, no voiding (355 MBq)): 0.0047 MBq-h/MBq
- TIAC, Urinary bladder contents ([1]; F2, no voiding (355 MBq)): 0.127 MBq-h/MBq
- TIAC, Uterus/Uterine wall ([1]; F2, no voiding (355 MBq)): 0.0564 MBq-h/MBq
- TIAC, Brain ([1]; F3 (117 MBq)): 0.0606 MBq-h/MBq
- TIAC, Gallbladder wall ([1]; F3 (117 MBq)): 0.00328 MBq-h/MBq
- TIAC, Heart contents ([1]; F3 (117 MBq)): 0.00112 MBq-h/MBq
- TIAC, Heart wall ([1]; F3 (117 MBq)): 0.0131 MBq-h/MBq
- TIAC, Kidneys ([1]; F3 (117 MBq)): 0.266 MBq-h/MBq
- TIAC, Liver ([1]; F3 (117 MBq)): 0.262 MBq-h/MBq
- TIAC, Lungs ([1]; F3 (117 MBq)): 0.186 MBq-h/MBq
- TIAC, Pancreas ([1]; F3 (117 MBq)): 0.00504 MBq-h/MBq
- TIAC, Remainder ([1]; F3 (117 MBq)): 1.44 MBq-h/MBq
- TIAC, Small intestine ([1]; F3 (117 MBq)): 0.0667 MBq-h/MBq
- TIAC, Spleen ([1]; F3 (117 MBq)): 0.011 MBq-h/MBq
- TIAC, Thymus ([1]; F3 (117 MBq)): 0.00146 MBq-h/MBq
- TIAC, Thyroid ([1]; F3 (117 MBq)): 0.00131 MBq-h/MBq
- TIAC, Urinary bladder contents ([1]; F3 (117 MBq)): 0.00659 MBq-h/MBq
- TIAC, Uterus/Uterine wall ([1]; F3 (117 MBq)): 0.0115 MBq-h/MBq
- TIAC, Brain ([1]; F4 (167 MBq)): 0.0781 MBq-h/MBq
- TIAC, Gallbladder wall ([1]; F4 (167 MBq)): 0.00062 MBq-h/MBq
- TIAC, Heart contents ([1]; F4 (167 MBq)): 0.0015 MBq-h/MBq
- TIAC, Heart wall ([1]; F4 (167 MBq)): 0.0212 MBq-h/MBq
- TIAC, Kidneys ([1]; F4 (167 MBq)): 0.245 MBq-h/MBq
- TIAC, Liver ([1]; F4 (167 MBq)): 0.192 MBq-h/MBq
- TIAC, Lungs ([1]; F4 (167 MBq)): 0.231 MBq-h/MBq
- TIAC, Pancreas ([1]; F4 (167 MBq)): 0.0053 MBq-h/MBq
- TIAC, Remainder ([1]; F4 (167 MBq)): 1.22 MBq-h/MBq
- TIAC, Small intestine ([1]; F4 (167 MBq)): 0.126 MBq-h/MBq
- TIAC, Spleen ([1]; F4 (167 MBq)): 0.0057 MBq-h/MBq
- TIAC, Thymus ([1]; F4 (167 MBq)): 0.0021 MBq-h/MBq
- TIAC, Thyroid ([1]; F4 (167 MBq)): 0.0009 MBq-h/MBq
- TIAC, Urinary bladder contents ([1]; F4 (167 MBq)): 0.0319 MBq-h/MBq
- TIAC, Uterus/Uterine wall ([1]; F4 (167 MBq)): 0.0133 MBq-h/MBq
- TIAC, Brain ([1]; M1 (326 MBq)): 0.0947 MBq-h/MBq
- TIAC, Gallbladder wall ([1]; M1 (326 MBq)): 0.00525 MBq-h/MBq
- TIAC, Heart contents ([1]; M1 (326 MBq)): 0.00354 MBq-h/MBq
- TIAC, Heart wall ([1]; M1 (326 MBq)): 0.0301 MBq-h/MBq
- TIAC, Kidneys ([1]; M1 (326 MBq)): 0.351 MBq-h/MBq
- TIAC, Liver ([1]; M1 (326 MBq)): 0.34 MBq-h/MBq
- TIAC, Lungs ([1]; M1 (326 MBq)): 0.322 MBq-h/MBq
- TIAC, Pancreas ([1]; M1 (326 MBq)): 0.0022 MBq-h/MBq
- TIAC, Remainder ([1]; M1 (326 MBq)): 1.27 MBq-h/MBq
- TIAC, Small intestine ([1]; M1 (326 MBq)): 0.161 MBq-h/MBq
- TIAC, Spleen ([1]; M1 (326 MBq)): 0.0528 MBq-h/MBq
- TIAC, Thymus ([1]; M1 (326 MBq)): 0.00576 MBq-h/MBq
- TIAC, Thyroid ([1]; M1 (326 MBq)): 0.0007 MBq-h/MBq
- TIAC, Urinary bladder contents ([1]; M1 (326 MBq)): 0.00668 MBq-h/MBq
- TIAC, Brain ([1]; M2 (289 MBq)): 0.0531 MBq-h/MBq
- TIAC, Gallbladder wall ([1]; M2 (289 MBq)): 0.0017 MBq-h/MBq
- TIAC, Heart contents ([1]; M2 (289 MBq)): 0.0248 MBq-h/MBq
- TIAC, Heart wall ([1]; M2 (289 MBq)): 0.202 MBq-h/MBq
- TIAC, Kidneys ([1]; M2 (289 MBq)): 0.424 MBq-h/MBq
- TIAC, Liver ([1]; M2 (289 MBq)): 0.19 MBq-h/MBq
- TIAC, Lungs ([1]; M2 (289 MBq)): 0.0012 MBq-h/MBq
- TIAC, Pancreas ([1]; M2 (289 MBq)): 0.111 MBq-h/MBq
- TIAC, Remainder ([1]; M2 (289 MBq)): 1.37 MBq-h/MBq
- TIAC, Small intestine ([1]; M2 (289 MBq)): 0.00196 MBq-h/MBq
- TIAC, Spleen ([1]; M2 (289 MBq)): 0.0158 MBq-h/MBq
- TIAC, Thymus ([1]; M2 (289 MBq)): 0.0013 MBq-h/MBq
- TIAC, Thyroid ([1]; M2 (289 MBq)): 0.00039 MBq-h/MBq
- TIAC, Urinary bladder contents ([1]; M2 (289 MBq)): 0.017 MBq-h/MBq
- TIAC, Brain ([1]; M3 (70.3 MBq)): 0.0611 MBq-h/MBq
- TIAC, Gallbladder wall ([1]; M3 (70.3 MBq)): 0.00199 MBq-h/MBq
- TIAC, Heart contents ([1]; M3 (70.3 MBq)): 0.0027 MBq-h/MBq
- TIAC, Heart wall ([1]; M3 (70.3 MBq)): 0.0297 MBq-h/MBq
- TIAC, Kidneys ([1]; M3 (70.3 MBq)): 0.286 MBq-h/MBq
- TIAC, Liver ([1]; M3 (70.3 MBq)): 0.249 MBq-h/MBq
- TIAC, Lungs ([1]; M3 (70.3 MBq)): 0.298 MBq-h/MBq
- TIAC, Pancreas ([1]; M3 (70.3 MBq)): 0.00353 MBq-h/MBq
- TIAC, Remainder ([1]; M3 (70.3 MBq)): 1.29 MBq-h/MBq
- TIAC, Small intestine ([1]; M3 (70.3 MBq)): 0.0651 MBq-h/MBq
- TIAC, Spleen ([1]; M3 (70.3 MBq)): 0.0218 MBq-h/MBq
- TIAC, Thymus ([1]; M3 (70.3 MBq)): 0.00217 MBq-h/MBq
- TIAC, Thyroid ([1]; M3 (70.3 MBq)): 0.00057 MBq-h/MBq
- TIAC, Urinary bladder contents ([1]; M3 (70.3 MBq)): 0.0429 MBq-h/MBq
- TIAC, Brain ([1]; M4 (153 MBq)): 0.078 MBq-h/MBq
- TIAC, Gallbladder wall ([1]; M4 (153 MBq)): 0.00356 MBq-h/MBq
- TIAC, Heart contents ([1]; M4 (153 MBq)): 0.0033 MBq-h/MBq
- TIAC, Heart wall ([1]; M4 (153 MBq)): 0.0276 MBq-h/MBq
- TIAC, Kidneys ([1]; M4 (153 MBq)): 0.332 MBq-h/MBq
- TIAC, Liver ([1]; M4 (153 MBq)): 0.229 MBq-h/MBq
- TIAC, Lungs ([1]; M4 (153 MBq)): 0.214 MBq-h/MBq
- TIAC, Pancreas ([1]; M4 (153 MBq)): 0.00723 MBq-h/MBq
- TIAC, Remainder ([1]; M4 (153 MBq)): 1.39 MBq-h/MBq
- TIAC, Small intestine ([1]; M4 (153 MBq)): 0.12 MBq-h/MBq
- TIAC, Spleen ([1]; M4 (153 MBq)): 0.0354 MBq-h/MBq
- TIAC, Thymus ([1]; M4 (153 MBq)): 0.00492 MBq-h/MBq
- TIAC, Thyroid ([1]; M4 (153 MBq)): 0.00105 MBq-h/MBq
- TIAC, Urinary bladder contents ([1]; M4 (153 MBq)): 0.0178 MBq-h/MBq
SMILES: COC(=O)[C@@H](N)CC(=O)Nc1ccc2c(c1)Cc1cc([18F])ccc1-2 [[^18F]RP-115, methyl N^4-(7-[^18F]fluoro-9H-fluoren-2-yl)asparaginate]
- adverse events / pharmacological effects (healthy volunteers; 70.3–355 MBq i.v. bolus, n=8, ≤48 h and up to 1 year): no adverse events (AE) or clinically detectable pharmacological effects
- tolerability (healthy volunteers; 70.3–355 MBq i.v., n=8, PET-MR scanning protocol): well tolerated
- CNS activity uptake (SUV) [2]: > 1
- CNS activity uptake (SUV) [3]: > 1
